Measured values taken from ChEMBL document CHEMBL4359831, “Chemoproteomics of an Indole-Based Quinone Epoxide Identifies Druggable Vulnerabilities in Vancomycin-Resistant Staphylococcus aureus” (J Med Chem, 2019).
In brackets after ≈: the same amount, converted by molar mass. Values belong to the compound of their own block, whether it stands above or below them. Activity calls are given as the source filed them. The calls are words filed in the database; no cut-off is given here.

Columns and labels:
[1] = L-cysteine reactivity in pH 7.4 phosphate buffer assessed as compound remaining at 100 uM incubated for 1 hr by HPLC analysis
Staphylococcus aureus [2] = assay: Antibacterial activity against Staphylococcus aureus ATCC 29213 after 16 to 18 hrs by CLSI M07-A10 protocol based dilution method; type: functional
Outline: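 MIC against ATCC 29213 determined by a previously described protocol; values in μg/mL.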

Staphylococcus aureus [3] = assay: Antibacterial activity against vancomycin-resistant Staphylococcus aureus HIP11714 after 16 to 18 hrs by CLSI M07-A10 protocol based dilution method; type: functional
Staphylococcus aureus [4] = assay: Antibacterial activity against vancomycin-resistant Staphylococcus aureus SA-HIP-15178 after 16 to 18 hrs by CLSI M07-A10 protocol based dilution method; type: functional
Staphylococcus aureus [5] = assay: Antibacterial activity against vancomycin-resistant Staphylococcus aureus SA-71080 after 16 to 18 hrs by CLSI M07-A10 protocol based dilution method; type: functional
Staphylococcus aureus [6] = assay: Antibacterial activity against vancomycin-resistant Staphylococcus aureus 1002434 after 16 to 18 hrs by CLSI M07-A10 protocol based dilution method; type: functional
Staphylococcus aureus [7] = assay: Antibacterial activity against vancomycin-resistant Staphylococcus aureus SA-HIP-11983 after 16 to 18 hrs by CLSI M07-A10 protocol based dilution method; type: functional
Staphylococcus aureus [8] = assay: Antibacterial activity against vancomycin-resistant Staphylococcus aureus SA-HIP-14300 after 16 to 18 hrs by CLSI M07-A10 protocol based dilution method; type: functional
Staphylococcus aureus [9] = assay: Antibacterial activity against vancomycin-resistant Staphylococcus aureus HIP14300 after 16 to 18 hrs by CLSI M07-A10 protocol based dilution method; type: functional
Staphylococcus aureus [10] = assay: Antibacterial activity against vancomycin-resistant Staphylococcus aureus AIS100050 after 16 to 18 hrs by CLSI M07-A10 protocol based dilution method; type: functional
[11] = L-cysteine reactivity in pH 7.4 phosphate buffer at 100 uM preincubated for 1 hr followed by mono-bromobimane addition and measured after 30 mins by fluorescence based competition assay
[12] = L-cysteine reactivity in pH 7.4 phosphate buffer assessed as pseudo first order rate constant at 100 uM measured at 10 mins time interval up to 60 mins by HPLC analysis
Staphylococcus aureus [13] = assay: Bactericidal activity against Staphylococcus aureus ATCC 29213 at 1 to 10 times MIC preincubated up to 24 hrs under shaking condition followed by bacterial plating on Tryptic Soy agar and measured after 18 to 20 hrs by time kill assay; type: functional, organism-based
[14] = Selectivity index, ratio of CC50 for African green monkey Vero cells to MIC90 for Staphylococcus aureus ATCC 29213; type: toxicity; conditions: read-out: Selectivity Index
Staphylococcus aureus [15] = assay: Binding affinity to membrane protein in Staphylococcus aureus ATCC 29213 cell lysates after 1 hr by Rhodamine azide fluorescence dependent gel-based ABPP assay; type: functional; conditions: Lysate
Outline: (§1)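 S. aureus soluble or fractionated membrane lysates were incubated 1 h with alkyne probe (0.01–100 μM), then Cu-catalysed click with rhodamine-azide. Proteomes were resolved by SDS-PAGE and visualised by in-gel fluorescence (gel-based ABPP).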

Staphylococcus aureus [16] = assay: Binding affinity to soluble protein in Staphylococcus aureus ATCC 29213 cell lysates after 1 hr by Rhodamine azide fluorescence dependent gel-based ABPP assay; type: functional; conditions: Lysate; outline: as §1
Staphylococcus aureus [17] = assay: Binding affinity to soluble protein in Staphylococcus aureus ATCC 29213 cells after 1 hr by Rhodamine azide fluorescence dependent gel-based ABPP assay; type: functional, organism-based
Outline: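 Live S. aureus cultures were treated with probe (10 μM, 1 h), then lysed and fractionated into soluble and membrane proteomes. Labelling was assessed by rhodamine-azide click and SDS-PAGE fluorescence.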

Staphylococcus aureus [18] = assay: Binding affinity to Staphylococcus aureus ATCC 29213 C-terminal His6-tagged MarR_12840 C61A mutant expressed in Escherichia coli BL21(DE3) cells up to 100 uM incubated for 1 hr by Rhodamine azide fluorescence dependent gel-based ABPP assay
Outline: (§2)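 Recombinant His-tagged protein purified from E. coli by Ni-NTA affinity chromatography; wild-type and Cys-to-Ala variant treated with increasing alkyne quinone-epoxide probe (0–100 μM) for 1 h. Then Cu-catalysed click reaction with rhodamine-azide, SDS-PAGE resolution, and in-gel fluorescence visualisation of probe labelling.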

Staphylococcus aureus [19] = assay: Binding affinity to Staphylococcus aureus ATCC 29213 C-terminal His6-tagged MarR_05815 C12A mutant expressed in Escherichia coli BL21(DE3) cells up to 100 uM incubated for 1 hr by Rhodamine azide fluorescence dependent gel-based ABPP assay; outline: as §2
Escherichia coli [20] = assay: Binding affinity to membrane protein in Escherichia coli ATCC 25922 cells after 1 hr by Rhodamine azide fluorescence dependent gel-based ABPP assay; type: functional, organism-based
Escherichia coli [21] = assay: Binding affinity to membrane protein in Escherichia coli ATCC 25922 cell lysates after 1 hr by Rhodamine azide fluorescence dependent gel-based ABPP assay; type: functional; conditions: Lysate
Staphylococcus aureus [22] = assay: Cysteine reactivity in iodoacetamide treated Staphylococcus aureus ATCC 29213 cell lysates at 10 uM incubated for 1 hr by Rhodamine azide fluorescence dependent gel-based competitive ABPP assay; type: subcellular; conditions: Cell lysate
Outline: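 Fractionated S. aureus soluble and membrane lysates were pretreated with excess iodoacetamide (10 mM), then chased with probe (10 μM). Read-out was rhodamine-azide click and SDS-PAGE in-gel fluorescence.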

Escherichia coli [23] = assay: Binding affinity to soluble protein in Escherichia coli ATCC 25922 cell lysates after 1 hr by Rhodamine azide fluorescence dependent gel-based ABPP assay; type: functional; conditions: Lysate
Escherichia coli [24] = assay: Binding affinity to soluble protein in Escherichia coli ATCC 25922 cells after 1 hr by Rhodamine azide fluorescence dependent gel-based ABPP assay; type: functional, organism-based
Staphylococcus aureus [25] = assay: Binding affinity to Staphylococcus aureus ATCC 29213 C-terminal His6-tagged MarR_12840 (Cys61 residue) expressed in Escherichia coli BL21(DE3) cells up to 100 uM incubated for 1 hr by Rhodamine azide fluorescence dependent gel-based ABPP assay
Outline: (§3)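 Recombinant His-tagged MarR proteins were purified from E. coli by Ni-NTA, as wild type and as Cys→Ala variants (C61A MarR_12840; C12A MarR_05815). Proteins were labelled with probe at 0–100 μM for 1 h, then click with rhodamine-azide and SDS-PAGE fluorescence read-out.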

Staphylococcus aureus [26] = assay: Binding affinity to Staphylococcus aureus ATCC 29213 C-terminal His6-tagged MarR_05815 (Cys12 residue) expressed in Escherichia coli BL21(DE3) cells up to 100 uM incubated for 1 hr by Rhodamine azide fluorescence dependent gel-based ABPP assay; outline: as §3
Staphylococcus aureus [27] = assay: Bactericidal activity against vancomycin-resistant Staphylococcus aureus HIP11714 at 10 times MIC measured up to 24 hrs by time kill assay; type: functional, organism-based

Structure (SMILES): O=C1c2ccc3c([nH]c4ccccc43)c2C(=O)C2OC12 (centres undefined)
Activity [1]: 33%
MIC (Staphylococcus aureus [2]): 4 µg/mL (≈ 15.2 µM)

Structure (SMILES): Cc1cc2c([nH]c3ccccc32)c2c1C(=O)C1OC1C2=O (centres undefined)
Activity [1]: 86%
MIC (Staphylococcus aureus [2]): > 16 µg/mL

Structure (SMILES): CN[C@H](CC(C)C)C(=O)N[C@H]1C(=O)N[C@@H](CC(N)=O)C(=O)N[C@H]2C(=O)N[C@H]3C(=O)N[C@H](C(=O)N[C@H](C(=O)O)c4cc(O)cc(O)c4-c4cc3ccc4O)[C@H](O)c3ccc(c(Cl)c3)Oc3cc2cc(c3O[C@@H]2O[C@H](CO)[C@@H](O)[C@H](O)[C@H]2O[C@H]2C[C@](C)(N)[C@H](O)[C@H](C)O2)Oc2ccc(cc2Cl)[C@H]1O [VANCOMYCIN]
MIC (Staphylococcus aureus [3]): > 64 µg/mL
MIC (Staphylococcus aureus [4]): 32 to 64 µg/mL (≈ 22.1 to 44.2 µM)
MIC (Staphylococcus aureus [5]): 32 to 64 µg/mL (≈ 22.1 to 44.2 µM)
MIC (Staphylococcus aureus [6]): > 64 µg/mL
MIC (Staphylococcus aureus [7]): 32 to 64 µg/mL (≈ 22.1 to 44.2 µM)
MIC (Staphylococcus aureus [8]): > 64 µg/mL
MIC (Staphylococcus aureus [9]): > 64 µg/mL
MIC (Staphylococcus aureus [10]): 32 to 64 µg/mL (≈ 22.1 to 44.2 µM)

Structure (SMILES): Cn1c2ccccc2c2ccc3c(c21)C(=O)C1OC1C3=O (centres undefined)
Activity [1]: 27%
MIC (Staphylococcus aureus [2]): 4 µg/mL (≈ 14.4 µM)

Structure (SMILES): CCn1c2ccccc2c2ccc3c(c21)C(=O)C1OC1C3=O (centres undefined)
Activity [1]: 33%
MIC (Staphylococcus aureus [2]): 2 µg/mL (≈ 6.87 µM)

Structure (SMILES): C#CCCCn1c2ccccc2c2ccc3c(c21)C(=O)C1OC1(c1ccccc1)C3=O (centres undefined)
Activity (Staphylococcus aureus [15]): Active
Activity [11]: Active
Activity (Staphylococcus aureus [16]): inactive
Activity (Staphylococcus aureus [17]): Active
MIC (Staphylococcus aureus [2]): > 64 µg/mL

Structure (SMILES): COc1ccc(C23OC2C(=O)c2ccc4c5ccccc5n(C(C)C)c4c2C3=O)cc1 (centres undefined)
MIC (Staphylococcus aureus [2]): 0.5 µg/mL (≈ 1.22 µM)

Structure (SMILES): C#CCCCn1c2ccccc2c2ccc3c(c21)C(=O)C1OC1C3=O (centres undefined)
Activity (Staphylococcus aureus [15]): Active
Activity (Staphylococcus aureus [18]): inactive
Activity (Staphylococcus aureus [19]): inactive
Activity [11]: Active
Activity (Escherichia coli [20]): inactive
Activity (Escherichia coli [21]): Active
Activity (Staphylococcus aureus [22]): inactive
Activity (Staphylococcus aureus [16]): Dose-dependent effect
Activity (Escherichia coli [23]): Active
Activity (Escherichia coli [24]): inactive
Activity (Staphylococcus aureus [25]): Dose-dependent effect
Activity (Staphylococcus aureus [17]): Active
Activity (Staphylococcus aureus [26]): Dose-dependent effect
MIC (Staphylococcus aureus [2]): 1 µg/mL (≈ 3.04 µM)

Structure (SMILES): COc1ccc(C23OC2C(=O)c2c(ccc4c5ccccc5n(C(C)C)c24)C3=O)cc1 (centres undefined)
MIC (Staphylococcus aureus [2]): > 64 µg/mL

Structure (SMILES): CCCCCCCCCC(=O)N[C@@H](Cc1c[nH]c2ccccc12)C(=O)N[C@@H](CC(N)=O)C(=O)N[C@@H](CC(=O)O)C(=O)N[C@@H]1C(=O)NCC(=O)N[C@@H](CCCN)C(=O)N[C@H](CC(=O)O)C(=O)N[C@H](C)C(=O)N[C@@H](CC(=O)O)C(=O)NCC(=O)N[C@H](CO)C(=O)N[C@@H]([C@@H](C)CC(=O)O)C(=O)N[C@@H](CC(=O)c2ccccc2N)C(=O)O[C@@H]1C
Activity (Staphylococcus aureus [27]): Active

Structure (SMILES): CCc1cc2c3ccccc3n(C(C)C)c2c2c1C(=O)C1OC1C2=O (centres undefined)
Activity [1]: 88%
MIC (Staphylococcus aureus [2]): 64 µg/mL (≈ 192 µM)

Now from value to compound, other results behind:

Activity [1]: 84%
MIC (Staphylococcus aureus [2]): 4 µg/mL (≈ 12.5 µM)
Structure (SMILES): Cc1cc2c3ccccc3n(C(C)C)c2c2c1C(=O)C1OC1C2=O (centres undefined)

MIC (Staphylococcus aureus [2]): 1 µg/mL (≈ 2.17 µM)
Structure (SMILES): CC(C)n1c2ccccc2c2ccc3c(c21)C(=O)C1(c2ccc(Br)cc2)OC1C3=O (centres undefined)

Activity [11]: Active
MIC (Staphylococcus aureus [2]): > 64 µg/mL
K [12]: 0.78 ×10⁻² /min
Structure (SMILES): CC(C)n1c2ccccc2c2ccc3c(c21)C(=O)C1OC1(c1ccccc1)C3=O (centres undefined)

MIC (Staphylococcus aureus [2]): 0.0625 µg/mL (≈ 0.164 µM)
Structure (SMILES): CC(C)n1c2ccccc2c2ccc3c(c21)C(=O)C1(c2ccccc2)OC1C3=O (centres undefined)
Activity (Staphylococcus aureus [13]): Active
selectivity ratio [14]: > 200

Activity [1]: 93%
MIC (Staphylococcus aureus [2]): 2 µg/mL (≈ 6.55 µM)
Structure (SMILES): CCn1c2ccccc2c2cc(C)c3c(c21)C(=O)C1OC1C3=O (centres undefined)

Activity [1]: 57%
MIC (Staphylococcus aureus [2]): 2 µg/mL (≈ 5.89 µM)
Structure (SMILES): O=C1c2ccc3c4ccccc4n(-c4ccccc4)c3c2C(=O)C2OC12 (centres undefined)

MIC (Staphylococcus aureus [2]): > 64 µg/mL
Structure (SMILES): CC(C)n1c2ccccc2c2ccc3c(c21)C(=O)C1OC1(c1ccc(Br)cc1)C3=O (centres undefined)
